A word on the IC50: it is the point on the concentration scale where inhibition reaches its midpoint. By Km is commonly meant the concentration of substrate that gives half-maximal velocity.

The text below walks through data of article PMC1316110 (Nucleic Acids Research, 2005).

In test [1] the target is T1, T4 DNA ligase (Enterobacteria phage T4, UniProt P00970).
T1 sequence (P00970 1-487): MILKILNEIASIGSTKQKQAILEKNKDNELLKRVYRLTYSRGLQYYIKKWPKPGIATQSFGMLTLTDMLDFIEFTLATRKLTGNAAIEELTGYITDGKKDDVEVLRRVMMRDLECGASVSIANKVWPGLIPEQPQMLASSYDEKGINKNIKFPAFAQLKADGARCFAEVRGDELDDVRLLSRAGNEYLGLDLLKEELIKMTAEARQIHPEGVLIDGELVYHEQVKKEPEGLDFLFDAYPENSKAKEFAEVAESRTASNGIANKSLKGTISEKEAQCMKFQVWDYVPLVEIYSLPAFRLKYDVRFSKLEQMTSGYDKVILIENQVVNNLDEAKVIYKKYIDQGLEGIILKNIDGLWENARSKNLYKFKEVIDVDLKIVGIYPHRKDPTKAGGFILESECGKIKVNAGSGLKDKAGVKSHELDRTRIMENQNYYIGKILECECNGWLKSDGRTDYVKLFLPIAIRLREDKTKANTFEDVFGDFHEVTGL
Kind of test: In vitro ligase inhibition assay, 32P-labeled nicked 40 bp DNA substrate. It is filed as biochemical, bacteriophage T4. The settings on record: read-out: IC50 T4Lig; 66 µM ATP, 10% Me2SO.

Test [2] has as its target T2, MtuLigA (Mycobacterium tuberculosis, UniProt P9WNV1). Kind of test: Mode of inhibition, Michaelis-Menten / Lineweaver-Burk kinetics. Format: biochemical, M.tuberculosis. The conditions noted are these: read-out: Km for NAD^+; absence of the inhibitor, 10% Me2SO. Put shortly:
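Full-length recombinant MtuLigA (2 ng), 50 mM Tris–HCl pH 8.0, 5 mM DTT, 10 mM MgCl2, 10% Me2SO, 5′-32P-labelled nicked 40 bp duplex at 0.85 µM (saturating), NAD+ 0–50 µM, compound 0–250 or 0–450 µM; 1 h, 25°C. Ligation rate from gel scanning; Michaelis–Menten fit. Ki from apparent Km versus compound concentration. Mode from Lineweaver–Burk linear regression.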

Test [3] has as its target T2, MtuLigA. Format: biochemical, M.tuberculosis. The settings on record: read-out: IC50 MtuLigA; 50 µM NAD+, 10% Me2SO, 1 h at 25°C.

As to Doxorubicin [Compound 7], the IC50 in test [1] was found to be 1600 ± 15 µM. `NC(=O)c1ccc[n+]([C@@H]2O[C@H](COP(=O)([O-])OP(=O)(O)OC[C@H]3O[C@@H](n4cnc5c(N)ncnc54)[C@H](O)[C@@H]3O)[C@@H](O)[C@H]2O)c1` [NAD]: the Km in test [2] was 1.56 µM. For Chloroquine [Compound 6], the 50% inhibitory concentration (IC50) turned out to be 3 ± 0.2 µM in test [1] and 5 ± 0.3 µM in test [3].
